Source: ChEMBL document CHEMBL2062398, “De novo peptide design with C3a receptor agonist and antagonist activities: theoretical predictions and experimental validation” (J Med Chem, 2012)
Calls of active or inactive are those of the source. The calls are words filed in the database; no cut-off is given here.

Columns and labels:
[1] = molecular target: T1, C3a anaphylatoxin chemotactic receptor (Homo sapiens) (UniProt Q16581); assay: Antagonist activity at human C3a receptor expressed in RBL-2H3 cells assessed as inhibition of human recombinant C3a -induced beta-hexosaminidase activity in cell supernatant measuring minimum receptor activity compound preincubated for 10 mins by degranulation assay; assay type: functional, cell-based; parameters: scale not given: the % may be the effect or the level left
T1 sequence (whole entry): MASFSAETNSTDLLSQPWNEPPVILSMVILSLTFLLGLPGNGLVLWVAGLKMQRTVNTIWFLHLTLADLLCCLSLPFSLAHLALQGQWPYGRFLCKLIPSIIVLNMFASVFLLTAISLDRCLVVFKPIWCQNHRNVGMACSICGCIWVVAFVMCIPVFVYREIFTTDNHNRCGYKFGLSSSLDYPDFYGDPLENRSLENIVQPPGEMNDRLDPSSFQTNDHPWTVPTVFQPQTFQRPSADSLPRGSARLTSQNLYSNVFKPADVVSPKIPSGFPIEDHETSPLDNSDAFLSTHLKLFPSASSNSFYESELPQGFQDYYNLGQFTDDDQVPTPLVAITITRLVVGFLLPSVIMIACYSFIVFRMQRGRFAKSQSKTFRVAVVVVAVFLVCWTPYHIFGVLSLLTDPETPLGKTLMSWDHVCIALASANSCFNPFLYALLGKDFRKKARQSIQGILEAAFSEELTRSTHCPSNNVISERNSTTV
Method in brief: (§1)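 RBL-2H3 cells expressing human C3aR (DMEM, 10% FCS, G-418, 37°C) were pretreated with peptide for 10 min before 200 nM recombinant human C3a or 10 nM FLPLAR was added. β-Hexosaminidase release in supernatant was measured as percent of the agonist-alone response. IC50, calculated minimum and SEM came from iterative curve fitting.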

[2] = molecular target: T1, C3a anaphylatoxin chemotactic receptor (Homo sapiens); assay: Antagonist activity at human C3a receptor expressed in RBL-2H3 cells assessed as inhibition of FLPLAR-induced beta-hexosaminidase activity in cell supernatant measuring minimum receptor activity compound preincubated for 10 mins by degranulation assay; assay type: functional, cell-based; parameters: scale not given: the % may be the effect or the level left; method in brief: as §1
[3] = molecular target: T2, C5a anaphylatoxin chemotactic receptor 1 (Homo sapiens) (UniProt P21730); assay: Antagonist activity at human C5a receptor expressed in RBL-2H3 cells assessed as beta-hexosaminidase activity in cell supernatant up to 1 uM compound preincubated for 10 mins by degranulation assay; assay type: functional, cell-based
T2 sequence (whole entry): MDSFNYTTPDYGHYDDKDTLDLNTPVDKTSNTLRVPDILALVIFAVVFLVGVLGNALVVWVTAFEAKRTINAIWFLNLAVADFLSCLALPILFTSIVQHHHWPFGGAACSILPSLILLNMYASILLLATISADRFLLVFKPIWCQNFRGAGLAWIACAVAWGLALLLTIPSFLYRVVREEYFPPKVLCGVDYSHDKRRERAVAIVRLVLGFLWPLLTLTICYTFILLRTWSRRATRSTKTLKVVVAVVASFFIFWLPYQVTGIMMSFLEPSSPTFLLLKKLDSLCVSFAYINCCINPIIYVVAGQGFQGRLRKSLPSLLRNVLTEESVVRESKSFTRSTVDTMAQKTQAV
Method in brief: (§2)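 Human C5aR-transfected RBL-2H3 cells were tested with peptides up to 1 μM. In the agonist mode, β-hexosaminidase secretion was taken relative to 200 nM human C5a. In the antagonist mode, cells were pretreated with peptide for 10 min before C5a was added.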

[4] = molecular target: T2, C5a anaphylatoxin chemotactic receptor 1 (Homo sapiens); assay: Agonist activity at human C5a receptor expressed in RBL-2H3 cells assessed as beta-hexosaminidase activity in cell supernatant up to 1 uM by degranulation assay; assay type: functional, cell-based; method in brief: as §2
[5] = molecular target: T1, C3a anaphylatoxin chemotactic receptor (Homo sapiens); assay: Agonist activity at human C3a receptor expressed in RBL-2H3 cells assessed as beta-hexosaminidase activity in cell supernatant by degranulation assay relative to FLPLAR; assay type: functional, cell-based
Method in brief: (§3)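 Transfected RBL-2H3 cells kept in DMEM, 10% FCS, 400 mg/liter G-418, 37°C, 5% CO2. Degranulation read as β-hexosaminidase activity in supernatant. Secretion expressed as percent of maximal response to 200 nM recombinant human C3a or 10 nM FLPLAR. EC50, calculated maximum and SEM from iterative curve fitting.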

[6] = molecular target: T1, C3a anaphylatoxin chemotactic receptor (Homo sapiens); assay: Agonist activity at human C3a receptor expressed in RBL-2H3 cells assessed as beta-hexosaminidase activity in cell supernatant by degranulation assay relative to recombinant human C3a; assay type: functional, cell-based; method in brief: as §3
[7] = molecular target: T3, C3a anaphylatoxin chemotactic receptor (Homo sapiens, UniProt Q16581); assay: Agonist activity at human C3a receptor expressed in RBL-2H3 cells assessed as beta-hexosaminidase activity in cell supernatant by degranulation assay; assay type: functional, cell-based
T3 sequence (Q16581 whole entry): T1 sequence (whole entry)
Method in brief: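 Degranulation read as β-hexosaminidase activity in supernatant. Secretion expressed as percent of maximal response to 200 nM recombinant human C3a or 10 nM FLPLAR. EC50, calculated maximum and SEM from iterative curve fitting.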

[8] = molecular target: T3, C3a anaphylatoxin chemotactic receptor; assay: Antagonist activity at human C3a receptor expressed in RBL-2H3 cells assessed as beta-hexosaminidase activity in cell supernatant compound preincubated for 10 mins by degranulation assay; assay type: functional, cell-based
[9] = molecular target: T1, C3a anaphylatoxin chemotactic receptor (Homo sapiens); assay: Agonist activity at C3a receptor in dbcAMP differentiated human U937 cells assessed as increase in intracellular calcium using […] staining by microplate reader relative to FLPLAR; assay type: functional, cell-based; conditions: U-937
Method in brief: (§4)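 U937 cells grown in RPMI-1640 with 10% FCS at 37°C, 5% CO2, differentiated 48 h in 1 mM dibutyryl cAMP. Intracellular calcium rise read with Fluo-4 dye on a plate reader.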

[10] = molecular target: T3, C3a anaphylatoxin chemotactic receptor; assay: Agonist activity at C3a receptor in dbcAMP differentiated human U937 cells assessed as increase in intracellular calcium using […] staining by microplate reader; assay type: functional, cell-based, U-937; method in brief: as §4

Substance	Activity [1] [%]	Activity [2] [%]	Activity [3]	Activity [4]	Emax [5] [%]	Emax [6] [%]	EC50 [7] [nM]	IC50 [8] [nM]	Emax [9] [%]	EC50 [10] [nM]
Ac-WWDRRWRASKLGLAR-OH	24	48	inactive	inactive	14	14				
Ac-WWERRWRASKLGLAR-OH	35	61	inactive	inactive	22	22				
Ac-WWGKKYRASKLGLAR-OH	52		inactive	inactive	38					
Ac-WWRNRWRENRLGLAR-OH	62.5	62.5	inactive	inactive		62				
Ac-WWSRRWRASKLGLAR-OH	40	40	inactive	inactive	13	13	148	63.1		
Ac-WWTRRWRADKLGLAR-OH	68	68	inactive	inactive	79	79	66.1	4.57	74	490
Ac-WWTRRWRASKLGLAR-OH	47	47	inactive	inactive	35	35	195	50.1		
Ac-WWTRRWRGDKLGLAR-OH	70	70	inactive	inactive	72	72	25.1	9.12	81	794
Ac-WWTRRWRTDKLGLAR-OH [listing 1 of 2 here]							339	5.01		
Ac-WWTRRWRTDKLGLAR-OH [listing 2 of 2 here]	60	60	inactive	inactive	43	43				
Ac-WWTRRWRTEKLGLAR-OH [listing 1 of 2 here]							708	7.76		
Ac-WWTRRWRTEKLGLAR-OH [listing 2 of 2 here]	60	60	inactive	inactive	45	45				
Ac-WWTRRYRASKLGLAR-OH [listing 1 of 2 here]							1000	23.4		
Ac-WWTRRYRASKLGLAR-OH [listing 2 of 2 here]	42	42	inactive	inactive	29	29				
H-WWTRRWRASKLGLAR-OH		63	inactive	inactive	37					
